PubChem BioAssay
The source made the active and inactive calls.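 How the source made its calls, unless noted: active means mean duplicate potentiation above the buffer control mean plus 5 SD of buffer wells; inactive means the rest.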

Tests used:
[1] = nonspecific flux increase, KCNQ1-free cells – parental CHO cells, counter-screen for KCNQ1 potentiator project (AID 493006;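 active means duplicate-averaged activation above buffer control mean plus 5 SD of those controls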;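 on activation: fluorescence ratio of max minus min over baseline after K+ and Tl+ depolarization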); conditions: parental CHO-K1 cells, FluxOR thallium flux, at 10 µM; hits give high values
How it was run: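 Assay system: parental CHO-K1 cells lacking KCNQ1, loaded with FluxOR thallium dye; timing: dye 90 min RT, compound 20 min RT; signal: kinetic thallium-flux fluorescence; repeats: duplicate wells per compound, percent values averaged; benchmarks: buffer and R-L3 controls; reagent: Potassium/thallium depolarization pulse; read-out: fluorescence change ratio scaled 0% buffer, 100% R-L3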

[2] = biological target: Potassium voltage-gated channel subfamily KQT member 1 (Homo sapiens) (UniProt P51787); assay: enhancement of KCNQ1 channel thallium flux – FluxOR thallium flux, CHO cells, duplicates, confirmation (AID 493007;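 active means potentiation averaged over duplicate wells exceeding buffer-only control mean by more than 3 SD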;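 on outcome: cells depolarized by a potassium plus thallium sulfate stimulus after compound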); conditions: KCNQ1 cell line, FluxOR thallium flux fluorescence, at 10 µM; hits give high values, % of reference activator effect, buffer zero
How it was run: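 material = CHO cells stably expressing the KCNQ1 potassium channel | repeats = duplicate wells per compound | measure = percent activation between buffer and R-L3 responses | signal = FluxOR thallium-flux fluorescence, kinetic read | schedule = FluxOR dye loading 90 min, compound exposure 20 min, room temperature | control set = buffer and R-L3 controls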

[3] = biological target: Potassium voltage-gated channel subfamily KQT member 2 (Rattus norvegicus) (UniProt O88943); assay: KCNQ2 thallium flux enhancement – KCNQ2-CHO-K1 cells, selectivity assay for KCNQ1 potentiator project (AID 493009); conditions: FluxOR thallium flux fluorescence, at 10 µM; hits give high values, scaled: buffer 0, activator control 100;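 further: assay conditions were tuned for KCNQ1 rather than KCNQ2 modulators; signal is max minus min fluorescence divided by baseline after thallium stimulus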
[4] = biological target: Potassium voltage-gated channel subfamily KQT member 1 (Homo sapiens) (UniProt P51787); assay: KCNQ1 activators by electrophysiology – IonWorks patch clamp, KCNQ1-CHO cells, orthogonal assay for KCNQ1 potentiator project, confirmation (AID 493184;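 active means current rise at least 3 SD above the untreated control mean in each of two repeat wells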;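 on current potentiation: percent change of the same well's current before compound addition so 0% = no change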); conditions: automated patch clamp current, at 10 µM; hits give high values
How it was run: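 Assay system – CHO cells carrying KCNQ1 · Medium – pH 7.4 external bath · Probe or stimulus – depolarizing pulse to +40 mV from -90 mV · Compound dosing – one dose, 10 µM final · Measured by – automated perforated-patch electrophysiology · Measure – % potentiation of steady-state current relative to pre-compound · Repeats – two replicates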

Chain of Potassium voltage-gated channel subfamily KQT member 1 (Homo sapiens) (P51787 whole entry, looked up): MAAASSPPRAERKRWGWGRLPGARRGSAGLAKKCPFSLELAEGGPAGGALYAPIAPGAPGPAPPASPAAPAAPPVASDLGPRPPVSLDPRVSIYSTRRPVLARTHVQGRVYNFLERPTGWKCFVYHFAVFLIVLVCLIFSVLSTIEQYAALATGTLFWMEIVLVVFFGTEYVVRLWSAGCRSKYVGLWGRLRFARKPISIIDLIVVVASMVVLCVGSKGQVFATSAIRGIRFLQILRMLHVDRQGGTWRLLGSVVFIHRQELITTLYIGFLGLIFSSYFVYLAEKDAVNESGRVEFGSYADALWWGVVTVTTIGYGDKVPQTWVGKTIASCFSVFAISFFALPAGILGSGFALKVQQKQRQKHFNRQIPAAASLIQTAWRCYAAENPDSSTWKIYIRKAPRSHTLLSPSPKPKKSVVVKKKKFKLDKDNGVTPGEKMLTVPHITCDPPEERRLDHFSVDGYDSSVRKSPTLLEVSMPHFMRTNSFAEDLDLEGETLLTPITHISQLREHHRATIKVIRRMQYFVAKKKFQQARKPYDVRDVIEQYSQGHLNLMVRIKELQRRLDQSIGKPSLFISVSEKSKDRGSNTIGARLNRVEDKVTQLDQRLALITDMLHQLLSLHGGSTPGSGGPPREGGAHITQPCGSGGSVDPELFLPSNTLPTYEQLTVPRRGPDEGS
Chain of Potassium voltage-gated channel subfamily KQT member 2 (Rattus norvegicus) (O88943 whole entry, looked up): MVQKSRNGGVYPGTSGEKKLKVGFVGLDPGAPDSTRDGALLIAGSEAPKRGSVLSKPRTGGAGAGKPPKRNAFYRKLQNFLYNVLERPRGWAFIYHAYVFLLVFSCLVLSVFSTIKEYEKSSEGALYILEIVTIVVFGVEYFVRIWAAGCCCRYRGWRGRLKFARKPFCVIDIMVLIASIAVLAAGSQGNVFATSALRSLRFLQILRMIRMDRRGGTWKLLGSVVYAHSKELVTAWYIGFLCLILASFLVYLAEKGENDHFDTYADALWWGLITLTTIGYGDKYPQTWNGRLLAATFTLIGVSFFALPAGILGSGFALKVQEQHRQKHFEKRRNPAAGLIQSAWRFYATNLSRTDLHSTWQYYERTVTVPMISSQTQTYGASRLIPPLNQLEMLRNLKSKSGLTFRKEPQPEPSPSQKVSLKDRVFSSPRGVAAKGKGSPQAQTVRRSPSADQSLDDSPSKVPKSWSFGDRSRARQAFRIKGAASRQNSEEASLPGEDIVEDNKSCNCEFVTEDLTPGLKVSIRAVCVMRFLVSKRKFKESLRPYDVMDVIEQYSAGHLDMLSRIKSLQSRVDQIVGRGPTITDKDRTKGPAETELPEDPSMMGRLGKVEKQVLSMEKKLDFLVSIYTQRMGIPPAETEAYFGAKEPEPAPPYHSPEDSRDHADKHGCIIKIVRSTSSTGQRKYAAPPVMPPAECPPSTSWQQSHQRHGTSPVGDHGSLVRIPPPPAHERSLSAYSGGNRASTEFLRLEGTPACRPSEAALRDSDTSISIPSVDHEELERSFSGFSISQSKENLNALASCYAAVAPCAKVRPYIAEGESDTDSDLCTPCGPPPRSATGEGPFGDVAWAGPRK

| SMILES | activation [1] | potentiation [2] | potentiation [3] | outcome [4] | outcome [1] | outcome [2] | outcome [3] | current potentiation [4] |
| --- | --- | --- | --- | --- | --- | --- | --- | --- |
| COc1ccc(OCC(=O)NNC(=O)c2cccs2)cc1 | 146% (active) | 47.5% (active) | 168% (active) | inactive | – | – | – | – |
| Cc1ccc(-c2n[nH]c(=S)nc2-c2ccc(C)cc2)cc1 | 160% (active) | 32% (active) | 159% (active) | inactive | – | – | – | – |
| COc1ccc(NC(=O)CC2C(=O)NCCN2C(=O)Nc2ccc(C(F)(F)F)cc2)cc1 (stereo not given) | – | – | – | inactive | inactive | inactive | inactive | – |
| COc1cc(C2NC(=O)NC(O)(C(F)(F)F)C2C(C)=O)cc(OC)c1OC (stereo not given) | – | – | – | inactive | inactive | inactive | inactive | – |
| Cc1ccc(-c2nc(N)s[n+]2-c2ccccc2)cc1 | 187% (active) | 157% (active) | 155% (active) | inactive | – | – | – | – |
| Nc1nc(N)c(N=Nc2ccc(C(=O)O)cc2)c(N)n1 | – | – | – | inactive | inactive | inactive | inactive | – |
| CCCN(CCC)C(=S)NC(=O)c1ccc(-c2ccccc2)cc1 | 436% (active) | 248% (active) | 556% (active) | inactive | – | – | – | – |
| CC(C)c1nc2n[nH]c(N)c2c2c1CSC(C)(C)C2 | – | 31.5% (active) | – | inactive | inactive | – | inactive | – |
| O=c1c2ccc(Cl)cc2[nH]c(=S)n1CCC1=CCCCC1 | 156% (active) | 48.5% (active) | 166% (active) | inactive | – | – | – | – |
| O=C1C(C2=C(O)c3ccccc3C2=O)=Nc2ccccc21 | 225% (active) | 61% (active) | 238% (active) | inactive | – | – | – | – |
| O=C(NC1CC1)C1=NOC(CNc2ncc(C(F)(F)F)cc2Cl)C1 (stereo not given) | – | – | – | inactive | inactive | inactive | inactive | – |
| S=c1[nH]c2ccc(Cl)cc2s1 | 614% (active) | 228% (active) | 526% (active) | inactive | – | – | – | – |
| CCc1ccc2nc(N(CCCN(C)C)C(=O)c3ccc(S(=O)(=O)N4CCCc5ccccc54)cc3)sc2c1 | – | – | – | inactive | inactive | inactive | inactive | – |
| CSC(=S)N/N=C(\C)c1ccc(Br)cc1 | 309% (active) | 132% (active) | 258% (active) | inactive | – | – | – | – |
| CC1CCN(S(=O)(=O)c2cccc(C(=O)N3CCN(c4ccc(F)cc4)CC3)c2)CC1 | – | – | – | inactive | inactive | inactive | inactive | – |
| COc1ccc(-c2csc(NC(=O)C3CCCCN3S(=O)(=O)c3ccccc3)n2)cc1 (stereo not given) | – | 93.5% (active) | – | – | inactive | – | inactive | 122% (active) |
| C/C(=N\NC(=O)c1cccc(Br)c1)c1ccccn1 | – | – | – | inactive | inactive | inactive | inactive | – |
| Cn1ncc([N+](=O)[O-])c1C(=O)N/N=C/c1ccc(F)cc1 | – | – | – | inactive | inactive | inactive | inactive | – |
| C=CCn1sc(=N)c(C#N)c1N | 528% (active) | 195% (active) | 492% (active) | inactive | – | – | – | – |
| O=S(=O)(c1cc(F)cc(F)c1)N1CCN(c2ncccn2)CC1 | – | – | – | inactive | inactive | inactive | inactive | – |

| SMILES | activation [1] | potentiation [2] | potentiation [3] | outcome [4] | outcome [1] | outcome [2] | outcome [3] | current potentiation [4] |
| --- | --- | --- | --- | --- | --- | --- | --- | --- |
| Fc1ccc(-c2csc(NC(=S)Nc3ccccc3)n2)cc1 | 153% (active) | 52.5% (active) | 154% (active) | inactive | – | – | – | – |
| CCOC(=O)c1nnn(CC(=O)Nc2cc(Cl)ccc2C)c1C(=O)OCC | 164% (active) | 33% (active) | – | inactive | – | – | inactive | – |
| C=C1CCN(c2ccc(C(=O)NCc3ccc(C)cc3)cc2[N+](=O)[O-])CC1 | 164% (active) | 19.5% (active) | – | inactive | – | – | inactive | – |
| Cc1cc(C(=O)NN)n[nH]1 | – | – | – | inactive | inactive | inactive | inactive | – |
| CSc1nc(C)cc(OCC(=O)N/N=C/c2ccccc2O)n1 | – | – | – | inactive | inactive | inactive | inactive | – |
| FC(F)Sc1nc2ccccc2[nH]1 | 154% (active) | – | – | inactive | – | inactive | inactive | – |
| C=CCn1c(=S)[nH]c2sc3c(c2c1=O)CCC3 | 364% (active) | 124% (active) | 301% (active) | inactive | – | – | – | – |
| S=c1nc(SCc2ccccc2)[nH]c2ccccc12 | 458% (active) | 320% (active) | 500% (active) | inactive | – | – | – | – |
| CC(/C=N/n1c(-c2ccc(Cl)cc2)n[nH]c1=S)=C\c1ccco1 | – | 28% (active) | – | inactive | inactive | – | inactive | – |
| O=C(NC(=S)N1CCc2ccccc21)c1ccccc1Cl | 443% (active) | 130% (active) | 416% (active) | inactive | – | – | – | – |
| CC(C)(C)NCC(O)COc1ccccc1C(C)(C)C (stereo not given) | – | – | – | inactive | inactive | inactive | inactive | – |
| O=Cc1ccc2noc(-c3ccc(Cl)cc3)c2c1 | – | – | – | inactive | inactive | inactive | inactive | – |
| N#C/C(=C\c1ccc(-c2ccccc2[N+](=O)[O-])o1)C(=O)Nc1nc(-c2cccs2)cs1 | 208% (active) | 56% (active) | 224% (active) | inactive | – | – | – | – |
| CN(C)CCCNc1nc2sc3c(c2c(=O)n1CCc1ccccc1)CCCCC3 | – | – | – | inactive | inactive | inactive | inactive | – |
| CCCCOC(=O)c1cc(C)nc2ccc(Br)cc12 | 306% (active) | 172% (active) | 320% (active) | inactive | – | – | – | – |
| FC(F)(F)c1cnc2c(c1)[nH]c(=S)n2-c1ccc(Cl)cc1 | 142% (active) | 27% (active) | 178% (active) | inactive | – | – | – | – |
| O=c1cc(N2CCc3ccccc32)[nH]c(=O)n1Cc1ccc(F)cc1 | – | – | – | inactive | inactive | inactive | inactive | – |
| CCCc1cc(-c2n[nH]c(=S)n2C(C)c2ccccc2)cs1 (stereo not given) | 139% (active) | 37% (active) | – | inactive | – | – | inactive | – |
| CCCCC(=O)N(c1ccc(OCC)cc1)C1C=CS(=O)(=O)C1 (stereo not given) | – | – | – | inactive | inactive | inactive | inactive | – |
| CN1C=CC=C/C1=C1\SC(=S)N(C2CCCCC2)C1=O | – | – | – | inactive | inactive | inactive | inactive | – |

| SMILES | activation [1] | potentiation [2] | potentiation [3] | outcome [4] | outcome [1] | outcome [2] | outcome [3] | current potentiation [4] |
| --- | --- | --- | --- | --- | --- | --- | --- | --- |
| S=c1nc(-c2ccc(Br)cc2)[nH]c2ccccc12 | 572% (active) | 188% (active) | 538% (active) | inactive | – | – | – | – |
| CCOC(=O)c1n[nH]n2c1nc(=S)c1ccccc12 | 260% (active) | 54.5% (active) | 246% (active) | inactive | – | – | – | – |
| O=C(COC(=O)c1cc(NS(=O)(=O)c2cccs2)ccc1O)Nc1cc(Cl)ccc1Cl | – | – | – | inactive | inactive | inactive | inactive | – |
| CCOc1ccccc1NC(=O)C1CCCN(S(=O)(=O)c2ccccc2)C1 (stereo not given) | – | – | – | inactive | inactive | inactive | inactive | – |
| Cc1ccc2c(c1)c(C)c(C)n2CC(O)CN1CCCCC1C (stereo not given) | – | – | – | inactive | inactive | inactive | inactive | – |
| COc1cc(S(=O)(=O)Nc2cccnc2)ccc1Cl | 200% (active) | 64% (active) | 212% (active) | inactive | – | – | – | – |
| CCn1c(=S)[nH]c2scc(-c3cccs3)c2c1=O | 548% (active) | 246% (active) | 528% (active) | inactive | – | – | – | – |
| Cc1[nH]n(-c2ccccc2)c(=O)c1/C=N/N(c1ccccc1)c1ccccc1 | – | 47% (active) | – | inactive | inactive | – | inactive | – |
| Cc1ccc2nc(C)cc(N/N=C/c3cccnc3)c2c1 | – | – | – | inactive | inactive | inactive | inactive | – |
| C/C(=N\NC(=O)c1cc2ccccc2cc1O)c1ccc(C)o1 | 238% (active) | 114% (active) | 264% (active) | inactive | – | – | – | – |
| Cc1cc(C)n(-c2nc3ccccc3nc2N2CCN(C(=O)c3ccc(Cl)cc3)CC2)n1 | – | – | – | inactive | inactive | inactive | inactive | – |
| Nc1ccc(C2(c3ccc(N)cc3)OC(=O)c3ccccc32)cc1 | – | – | – | inactive | inactive | inactive | inactive | – |
| O=C(NNc1nc2c(F)cc(F)cc2s1)c1ccccc1 | – | – | – | inactive | inactive | inactive | inactive | – |
| O=S(=O)(NCCOc1ccccc1)c1ccc2ccccc2c1 | – | – | – | inactive | inactive | inactive | inactive | – |
| O=C(c1ccc(S(=O)(=O)N2CCCC2)cc1)N1CCN(c2cccc(Cl)c2)CC1 | – | – | – | inactive | inactive | inactive | inactive | – |
| Cc1ccc(C(=O)OCC(=O)Nc2sc3c(c2C#N)CCCC3)cc1NC(=O)c1ccco1 | – | – | – | inactive | inactive | inactive | inactive | – |
| COc1ccc(C)cc1N=Nc1ccc(O)c2ncccc12 | – | – | – | inactive | inactive | inactive | inactive | – |
| S=c1[nH]nc(-c2ccc(Cl)cc2)n1/N=C/C=C/c1ccco1 | 159% (active) | 32% (active) | – | inactive | – | – | inactive | – |
| Cc1ccc(OCCN2C(=O)c3ccccc3C2=O)c([N+](=O)[O-])c1 | – | – | – | inactive | inactive | inactive | inactive | – |
| CCCCOC(=O)c1ccc(NC(=S)NC(=O)c2c(Cl)cnn2C)cc1 | – | 77.5% (active) | 160% (active) | inactive | inactive | – | – | – |
